Assay results as given in publication PMC5269645 (Journal of the American Chemical Society, 2016).
Where two headings read alike, the source gives them in different places. Each block holds one molecule with its values, some of them ahead of it.

How the values were obtained:
rat endomannosidase = conditions: read-out: IC50, rat endomannosidase; inhibition of cleavage of 14C-labeled GlcMan9GlcNAc; cited from earlier work
BtGH99 [1] = target: T1, BtGH99 (Bacteroides thetaiotaomicron, UniProt Q8A109); conditions: read-out: KD values, BtGH99; ITC; cited from earlier work
T1 sequence (Q8A109 18-382): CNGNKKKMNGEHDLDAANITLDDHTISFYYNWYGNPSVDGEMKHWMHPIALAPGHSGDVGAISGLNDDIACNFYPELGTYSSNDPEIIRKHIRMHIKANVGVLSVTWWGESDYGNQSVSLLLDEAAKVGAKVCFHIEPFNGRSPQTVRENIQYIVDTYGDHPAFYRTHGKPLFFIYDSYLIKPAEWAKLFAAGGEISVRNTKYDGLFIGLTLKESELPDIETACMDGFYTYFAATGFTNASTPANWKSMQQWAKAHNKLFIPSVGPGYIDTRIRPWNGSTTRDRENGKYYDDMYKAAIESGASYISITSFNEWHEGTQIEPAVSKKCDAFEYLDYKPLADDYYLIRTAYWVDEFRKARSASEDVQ

BxGH99 [2] = conditions: read-out: KD values, BxGH99; ITC; cited from earlier work
BxGH99 [3] = target: T2, BxGH99 (Bacteroides xylanisolvens, UniProt D6D1V7); assay: 2D NMR; type: binding
T2 sequence (D6D1V7 13-380): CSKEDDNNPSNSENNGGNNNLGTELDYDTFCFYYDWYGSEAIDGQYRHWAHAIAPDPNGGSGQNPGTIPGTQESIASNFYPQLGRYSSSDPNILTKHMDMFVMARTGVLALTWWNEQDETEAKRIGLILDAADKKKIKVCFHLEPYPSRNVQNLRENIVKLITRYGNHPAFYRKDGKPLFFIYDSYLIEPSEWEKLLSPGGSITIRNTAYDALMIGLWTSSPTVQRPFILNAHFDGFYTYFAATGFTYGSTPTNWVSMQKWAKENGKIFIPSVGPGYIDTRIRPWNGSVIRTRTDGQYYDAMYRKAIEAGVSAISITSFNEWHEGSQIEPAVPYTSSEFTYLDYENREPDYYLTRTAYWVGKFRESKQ
Summary of the method: (§1)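 1H–15N SOFAST-HMQC spectra of 15N-labeled enzyme (average 58 μM) recorded for 1 h at 298 K in 50 mM potassium phosphate pH 7.0, 50 mM KCl, 5% D2O. Active-site Arg Nε-Hε peak (R295, Bx numbering) served as reporter. Bound fraction from peak intensities at several protein/ligand ratios, fitted against free ligand for KD. Duplicate points; Monte Carlo error propagation (n = 10 000), standard deviation.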

BtGH99 [4] = target: T1, BtGH99; assay: 2D NMR; type: binding
Summary of the method: as §1

various glycosidases = conditions: cited from earlier work

SMILES: OC[C@H]1NC[C@@H](O)[C@@H](O[C@H]2O[C@H](CO)[C@@H](O)[C@H](O)[C@H]2O)[C@@H]1O [compound 1, GlcDMJ]
IC50 (rat endomannosidase): 1.7 µM
Kd (BtGH99 [1]): 24 µM

SMILES: OC[C@H]1CNCC(O[C@H]2O[C@H](CO)[C@@H](O)[C@H](O)[C@H]2O)[C@@H]1O (stereo partly drawn) [compound 2, GlcIFG]
Kd (BtGH99 [1]): 0.63 µM

SMILES: OC[C@H]1CNCC(O[C@H]2O[C@H](CO)[C@@H](O)[C@H](O)[C@@H]2O)[C@@H]1O (stereo partly drawn) [compound 3, ManIFG]
Kd (BtGH99 [1]): 0.14 µM
Kd (BxGH99 [2]): 0.27 µM

SMILES: OC[C@H]1OCC[C@@H](O[C@H]2O[C@H](CO)[C@@H](O)[C@H](O)[C@H]2O)[C@@H]1O [compound 4, GlcddMan]
IC50 (rat endomannosidase): 3.8 µM

Kd (BxGH99 [3]): 221 ± 11 µM
affinity relative to ManGlucal, fold worse, BxGH99 (BxGH99 [3]; ratio of KD values): 8 fold
Kd (BtGH99 [4]): 53 ± 5 µM
SMILES: OC[C@H]1OCC[C@@H](O[C@H]2O[C@H](CO)[C@@H](O)[C@H](O)[C@@H]2O)[C@@H]1O [compound 5, α-D-Mannopyranosyl-(1→3)-1,2-dideoxy-D-mannopyranose]

Kd (BxGH99 [3]): 111 ± 11 µM
Kd (BtGH99 [4]): 15 ± 1.9 µM
SMILES: OC[C@H]1O[C@H](O[C@@H]2C=CO[C@H](CO)[C@H]2O)[C@@H](O)[C@@H](O)[C@@H]1O [compound 7, α-D-Mannopyranosyl-(1→3)-1,5-anhydro-2-deoxy-D-arabino-hex-1-enitol]

SMILES: OC[C@H]1CNC(O)[C@@H](O)[C@@H]1O (stereo partly drawn) [noeuromycin]
times more tightly bound than isofagomine (various glycosidases): 2–4000 times
